Reference: ChEMBL document CHEMBL4118021, “Studies of TAK1-centered polypharmacology with novel covalent TAK1 inhibitors” (Bioorg Med Chem, 2017)
Active and inactive are the calls of the source.

What was measured:
Format in all cases: cell-based
[1] = target: T1, 80S Ribosome (Homo sapiens) (UniProt P08865+P42677+P62753+P15880+P23396+P61247+P62701+P22090+P46782+P62081+P62241+P46781+P46783+P62280+P25398+P62277+P62263+P62841+P62244+P62249+P08708+P62269+P39019+P60866+P63220+P62266+P62847+P62851+P62854+P62979+P62857+P62273+P62861+P39023+P36578+P46777+Q02878+P18124+P62424+P62917+P32969+P27635+P62906+P62913+P30050+P26373+P40429+P50914+P61313+P18621+Q07020+Q02543+P84098+P46778+P35268+P62829+P62750+P83731+P61254+P61353+P46776+P46779+P47914+P62888+P62899+P62910+P49207+P42766+P18077+Q9Y3U8+P83881+P61927+P61513+P63173+P62891+P62945+P05388+P05386); assay: Binding affinity to RPL26 in human NCI-H358 cells at 1 uM by mass spectrometry based pull down assay
[2] = target: Src substrate cortactin (Homo sapiens) (UniProt Q14247); assay: Binding affinity to CTTN in human NCI-H23 cells at 1 uM by mass spectrometry based pull down assay
[3] = target: Proteasome Macropain subunit MB1 (Homo sapiens) (UniProt P28074); assay: Binding affinity to PSMB5 in human NCI-H23 cells at 1 uM by mass spectrometry based pull down assay
[4] = target: T1, 80S Ribosome (Homo sapiens); assay: Binding affinity to RPL27 in human NCI-H23 cells at 1 uM by mass spectrometry based pull down assay
[5] = target: Actin-related protein 2 (Homo sapiens) (UniProt P61160); assay: Binding affinity to ACTR2 in human NCI-H23 cells at 1 uM by mass spectrometry based pull down assay
Summary of the method: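 NCI-H23 or NCI-H358 cells were grown and lysed. Lysates were incubated overnight at 4 °C with 1 μM biotinylated covalent probe or DMSO, then pulled down on streptavidin beads. Proteins were run on polyacrylamide gels and stained with Coomassie. Bands were excised, digested and identified by mass spectrometry.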

[6] = target: Proto-oncogene tyrosine-protein kinase Src (Homo sapiens) (UniProt P12931); assay: Binding affinity to SRC in human NCI-H23 cells at 1 uM by mass spectrometry based pull down assay
[7] = target: T1, 80S Ribosome (Homo sapiens); assay: Binding affinity to RPL23A in human NCI-H23 cells at 1 uM by mass spectrometry based pull down assay
[8] = target: T1, 80S Ribosome (Homo sapiens); assay: Binding affinity to RPS17 in human NCI-H358 cells at 1 uM by mass spectrometry based pull down assay
[9] = target: Kelch-like ECH-associated protein 1 (Homo sapiens) (UniProt Q14145); assay: Binding affinity to KEAP1 in human NCI-H358 cells at 1 uM by mass spectrometry based pull down assay
[10] = target: Trifunctional enzyme subunit alpha, mitochondrial (Homo sapiens) (UniProt P40939); assay: Binding affinity to HADHA in human NCI-H23 cells at 1 uM by mass spectrometry based pull down assay
[11] = target: Protein arginine N-methyltransferase 5 (Homo sapiens) (UniProt O14744); assay: Binding affinity to PRMT5 in human NCI-H358 cells at 1 uM by mass spectrometry based pull down assay
[12] = target: Aurora kinase B (Homo sapiens) (UniProt Q96GD4); assay: Binding affinity to AURKB in human NCI-H23 cells at 1 uM by mass spectrometry based pull down assay
[13] = target: DNA mismatch repair protein Msh2 (Homo sapiens) (UniProt P43246); assay: Binding affinity to MSH2 in human NCI-H358 cells at 1 uM by mass spectrometry based pull down assay
[14] = target: Cyclin-dependent kinase 5 (Homo sapiens) (UniProt Q00535); assay: Binding affinity to CDK5 in human NCI-H358 cells at 1 uM by mass spectrometry based pull down assay
[15] = target: Methionine--tRNA ligase, cytoplasmic (Homo sapiens) (UniProt P56192); assay: Binding affinity to MARS in human NCI-H358 cells at 1 uM by mass spectrometry based pull down assay
[16] = target: Reticulon-4 (Homo sapiens) (UniProt Q9NQC3); assay: Binding affinity to RTN4 in human NCI-H358 cells at 1 uM by mass spectrometry based pull down assay
Caprin-1 (Homo sapiens) = Caprin-1 (Homo sapiens) (UniProt Q14444); assay: Binding affinity to CAPRIN1 in human NCI-H358 cells at 1 uM by mass spectrometry based pull down assay
[17] = target: Calcyclin-binding protein (Homo sapiens) (UniProt Q9HB71); assay: Binding affinity to CACYBP in human NCI-H23 cells at 1 uM by mass spectrometry based pull down assay
[18] = target: T1, 80S Ribosome (Homo sapiens); assay: Binding affinity to RPL17 in human NCI-H23 cells at 1 uM by mass spectrometry based pull down assay
[19] = target: Opioid growth factor receptor (Homo sapiens) (UniProt Q9NZT2); assay: Binding affinity to OGFR in human NCI-H358 cells at 1 uM by mass spectrometry based pull down assay
[20] = target: Calcyclin-binding protein (Homo sapiens) (UniProt Q9HB71); assay: Binding affinity to CACYBP in human NCI-H358 cells at 1 uM by mass spectrometry based pull down assay
[21] = target: Deoxyribose-phosphate aldolase (Homo sapiens) (UniProt Q9Y315); assay: Binding affinity to DERA in human NCI-H23 cells at 1 uM by mass spectrometry based pull down assay
[22] = target: X antigen family member 1 (Homo sapiens) (UniProt Q9HD64); assay: Binding affinity to XAGE1B in human NCI-H23 cells at 1 uM by mass spectrometry based pull down assay
[23] = target: Arginine--tRNA ligase, cytoplasmic (Homo sapiens) (UniProt P54136); assay: Binding affinity to RARS in human NCI-H23 cells at 1 uM by mass spectrometry based pull down assay

Measured: Activity

Sequence of Calcyclin-binding protein (Homo sapiens) (Q9HB71 whole entry): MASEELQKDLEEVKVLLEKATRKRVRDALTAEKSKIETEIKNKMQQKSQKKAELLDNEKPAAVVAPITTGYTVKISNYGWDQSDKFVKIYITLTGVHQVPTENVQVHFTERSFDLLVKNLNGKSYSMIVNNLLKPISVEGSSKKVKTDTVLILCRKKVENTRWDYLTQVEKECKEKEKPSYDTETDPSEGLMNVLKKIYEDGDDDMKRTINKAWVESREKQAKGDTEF
Sequence of DNA mismatch repair protein Msh2 (Homo sapiens) (P43246 whole entry): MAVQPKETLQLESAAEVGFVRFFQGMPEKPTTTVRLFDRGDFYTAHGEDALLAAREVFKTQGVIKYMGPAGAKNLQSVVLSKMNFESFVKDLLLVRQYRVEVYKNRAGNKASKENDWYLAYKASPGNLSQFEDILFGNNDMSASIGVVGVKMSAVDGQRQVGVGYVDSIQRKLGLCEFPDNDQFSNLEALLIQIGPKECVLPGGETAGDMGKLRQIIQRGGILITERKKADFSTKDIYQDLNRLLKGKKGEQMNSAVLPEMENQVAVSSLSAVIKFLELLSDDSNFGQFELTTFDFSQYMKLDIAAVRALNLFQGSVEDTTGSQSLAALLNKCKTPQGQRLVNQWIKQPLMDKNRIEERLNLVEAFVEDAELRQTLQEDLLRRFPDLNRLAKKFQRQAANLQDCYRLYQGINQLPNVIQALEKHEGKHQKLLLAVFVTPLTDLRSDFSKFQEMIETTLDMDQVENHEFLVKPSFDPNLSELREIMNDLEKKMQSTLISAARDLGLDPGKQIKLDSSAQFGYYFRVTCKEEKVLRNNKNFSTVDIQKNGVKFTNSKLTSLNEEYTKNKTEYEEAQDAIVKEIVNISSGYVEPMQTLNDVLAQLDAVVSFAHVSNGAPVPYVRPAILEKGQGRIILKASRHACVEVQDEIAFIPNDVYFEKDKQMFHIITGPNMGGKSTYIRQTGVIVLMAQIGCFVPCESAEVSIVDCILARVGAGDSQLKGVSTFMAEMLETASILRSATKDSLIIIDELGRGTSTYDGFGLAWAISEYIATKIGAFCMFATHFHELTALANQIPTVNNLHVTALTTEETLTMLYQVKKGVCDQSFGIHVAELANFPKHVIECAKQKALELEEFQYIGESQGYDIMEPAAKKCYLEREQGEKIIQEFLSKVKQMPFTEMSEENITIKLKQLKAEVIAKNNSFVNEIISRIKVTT
Sequence of Methionine--tRNA ligase, cytoplasmic (Homo sapiens) (P56192 whole entry): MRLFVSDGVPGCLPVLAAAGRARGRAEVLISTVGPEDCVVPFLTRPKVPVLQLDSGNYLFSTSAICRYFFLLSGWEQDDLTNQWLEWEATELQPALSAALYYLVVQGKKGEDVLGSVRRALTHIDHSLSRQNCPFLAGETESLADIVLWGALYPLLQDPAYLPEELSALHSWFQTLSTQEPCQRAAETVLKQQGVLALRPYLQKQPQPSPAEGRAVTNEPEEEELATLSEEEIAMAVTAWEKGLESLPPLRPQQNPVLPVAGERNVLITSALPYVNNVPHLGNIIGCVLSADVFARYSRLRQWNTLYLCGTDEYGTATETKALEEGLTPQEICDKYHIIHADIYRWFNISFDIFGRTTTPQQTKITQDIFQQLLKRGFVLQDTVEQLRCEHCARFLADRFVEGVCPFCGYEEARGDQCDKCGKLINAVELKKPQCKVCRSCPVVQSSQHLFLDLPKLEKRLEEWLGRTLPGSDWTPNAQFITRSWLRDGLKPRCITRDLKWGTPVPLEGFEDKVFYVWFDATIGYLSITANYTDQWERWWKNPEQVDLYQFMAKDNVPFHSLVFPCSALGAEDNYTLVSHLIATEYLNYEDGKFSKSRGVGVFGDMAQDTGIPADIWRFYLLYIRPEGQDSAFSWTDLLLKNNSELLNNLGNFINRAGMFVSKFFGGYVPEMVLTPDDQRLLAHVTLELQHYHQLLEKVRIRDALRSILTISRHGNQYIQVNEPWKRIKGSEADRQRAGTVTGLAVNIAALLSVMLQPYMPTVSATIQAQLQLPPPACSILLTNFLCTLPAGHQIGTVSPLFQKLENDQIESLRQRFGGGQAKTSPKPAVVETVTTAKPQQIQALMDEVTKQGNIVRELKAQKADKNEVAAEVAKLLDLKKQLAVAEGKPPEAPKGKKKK
Sequence of Deoxyribose-phosphate aldolase (Homo sapiens) (Q9Y315 whole entry): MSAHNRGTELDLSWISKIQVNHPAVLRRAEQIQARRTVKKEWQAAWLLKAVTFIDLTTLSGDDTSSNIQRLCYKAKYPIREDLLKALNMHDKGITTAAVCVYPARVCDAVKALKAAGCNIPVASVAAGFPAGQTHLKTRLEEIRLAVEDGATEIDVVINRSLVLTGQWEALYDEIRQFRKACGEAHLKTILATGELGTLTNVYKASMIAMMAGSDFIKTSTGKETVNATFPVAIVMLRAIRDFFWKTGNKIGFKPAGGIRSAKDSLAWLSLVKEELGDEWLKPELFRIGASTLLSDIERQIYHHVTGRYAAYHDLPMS
Sequence of Reticulon-4 (Homo sapiens) (Q9NQC3 whole entry): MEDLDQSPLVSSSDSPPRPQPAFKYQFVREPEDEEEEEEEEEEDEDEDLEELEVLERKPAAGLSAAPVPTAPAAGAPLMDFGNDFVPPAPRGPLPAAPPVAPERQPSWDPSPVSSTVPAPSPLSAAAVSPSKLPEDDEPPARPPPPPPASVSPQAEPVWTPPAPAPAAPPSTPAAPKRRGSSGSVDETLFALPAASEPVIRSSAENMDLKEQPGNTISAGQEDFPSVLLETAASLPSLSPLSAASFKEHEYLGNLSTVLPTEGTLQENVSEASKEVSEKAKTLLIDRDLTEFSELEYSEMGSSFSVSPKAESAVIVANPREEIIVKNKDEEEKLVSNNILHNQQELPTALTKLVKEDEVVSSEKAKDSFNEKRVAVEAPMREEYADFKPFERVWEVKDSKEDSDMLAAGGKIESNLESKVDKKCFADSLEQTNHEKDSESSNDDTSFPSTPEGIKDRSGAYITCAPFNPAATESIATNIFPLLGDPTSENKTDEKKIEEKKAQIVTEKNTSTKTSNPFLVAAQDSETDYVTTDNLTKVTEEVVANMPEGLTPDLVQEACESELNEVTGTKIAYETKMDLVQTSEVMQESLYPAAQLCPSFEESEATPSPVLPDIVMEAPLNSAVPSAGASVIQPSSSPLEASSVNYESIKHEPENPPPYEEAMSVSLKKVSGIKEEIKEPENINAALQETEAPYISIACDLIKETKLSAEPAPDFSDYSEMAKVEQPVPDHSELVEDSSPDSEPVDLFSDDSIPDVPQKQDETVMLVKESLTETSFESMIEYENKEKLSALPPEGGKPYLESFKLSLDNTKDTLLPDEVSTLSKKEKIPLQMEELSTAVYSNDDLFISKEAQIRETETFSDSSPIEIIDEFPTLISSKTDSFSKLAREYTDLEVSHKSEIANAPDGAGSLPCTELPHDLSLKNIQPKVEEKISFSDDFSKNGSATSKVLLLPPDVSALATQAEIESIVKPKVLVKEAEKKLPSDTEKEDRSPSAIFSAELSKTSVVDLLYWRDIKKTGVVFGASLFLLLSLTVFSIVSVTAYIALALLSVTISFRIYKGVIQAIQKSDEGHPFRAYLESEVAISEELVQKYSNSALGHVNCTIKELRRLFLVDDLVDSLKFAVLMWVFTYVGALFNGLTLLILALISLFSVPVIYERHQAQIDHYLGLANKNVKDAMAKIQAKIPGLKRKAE
Sequence of Src substrate cortactin (Homo sapiens) (Q14247 whole entry): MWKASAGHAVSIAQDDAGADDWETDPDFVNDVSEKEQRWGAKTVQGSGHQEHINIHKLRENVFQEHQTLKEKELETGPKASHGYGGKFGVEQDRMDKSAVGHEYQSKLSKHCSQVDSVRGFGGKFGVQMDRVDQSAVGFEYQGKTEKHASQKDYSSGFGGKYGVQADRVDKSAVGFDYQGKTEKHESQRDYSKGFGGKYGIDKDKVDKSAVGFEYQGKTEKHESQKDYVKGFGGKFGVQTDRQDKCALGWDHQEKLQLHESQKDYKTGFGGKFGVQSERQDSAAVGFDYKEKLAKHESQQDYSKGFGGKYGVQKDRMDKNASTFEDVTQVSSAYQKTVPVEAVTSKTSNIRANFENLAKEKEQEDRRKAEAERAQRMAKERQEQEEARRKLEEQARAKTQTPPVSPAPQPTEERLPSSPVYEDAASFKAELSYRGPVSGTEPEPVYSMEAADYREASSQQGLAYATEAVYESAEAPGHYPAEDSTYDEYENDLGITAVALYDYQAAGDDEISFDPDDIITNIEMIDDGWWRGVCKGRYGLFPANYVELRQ
Sequence of Opioid growth factor receptor (Homo sapiens) (Q9NZT2 whole entry): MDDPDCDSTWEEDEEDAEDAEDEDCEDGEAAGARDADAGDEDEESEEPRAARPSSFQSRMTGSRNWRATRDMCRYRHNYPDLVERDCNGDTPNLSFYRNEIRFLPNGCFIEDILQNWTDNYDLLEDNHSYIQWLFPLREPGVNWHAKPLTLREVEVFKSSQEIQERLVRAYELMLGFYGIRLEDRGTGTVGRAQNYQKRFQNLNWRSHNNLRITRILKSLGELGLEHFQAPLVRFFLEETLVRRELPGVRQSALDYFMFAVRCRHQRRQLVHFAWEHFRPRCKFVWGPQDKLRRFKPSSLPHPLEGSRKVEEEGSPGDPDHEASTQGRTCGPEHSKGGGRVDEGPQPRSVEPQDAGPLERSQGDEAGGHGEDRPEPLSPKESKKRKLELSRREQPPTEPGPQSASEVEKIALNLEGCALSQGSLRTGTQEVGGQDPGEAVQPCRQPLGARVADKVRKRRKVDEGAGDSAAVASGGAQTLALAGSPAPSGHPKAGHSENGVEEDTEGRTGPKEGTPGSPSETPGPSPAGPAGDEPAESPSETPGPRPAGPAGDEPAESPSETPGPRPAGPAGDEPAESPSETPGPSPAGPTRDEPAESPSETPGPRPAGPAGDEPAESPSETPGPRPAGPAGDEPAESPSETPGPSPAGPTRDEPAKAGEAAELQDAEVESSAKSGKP
Sequence of X antigen family member 1 (Homo sapiens) (Q9HD64 whole entry): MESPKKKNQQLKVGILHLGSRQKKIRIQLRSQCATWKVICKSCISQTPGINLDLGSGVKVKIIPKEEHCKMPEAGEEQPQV

C=CC(=O)Nc1ccccc1Nc1nc(Nc2ccc(N3CCN(CCOCCOCCOCCNC(=O)CCCC[C@@H]4SC[C@@H]5NC(=O)N[C@@H]54)CC3)cc2)ncc1Cl
active: all assays above
